# Hits are enriched below; roughly 5.2% of the tested compounds scored in any of these assays.
# ZTA DNA inh: counter-screen for EBNA-1 inhibitors: inhibitors of Epstein-Barr virus ZTA; P03206; ZTA-DNA binding, fluorescence polarization; inhibition, % at 11 µM; 320,000 tested, 0.15% active; AID 2234; in the data active = inhibition above about 33%
# Target sequence (P03206 whole entry, looked up): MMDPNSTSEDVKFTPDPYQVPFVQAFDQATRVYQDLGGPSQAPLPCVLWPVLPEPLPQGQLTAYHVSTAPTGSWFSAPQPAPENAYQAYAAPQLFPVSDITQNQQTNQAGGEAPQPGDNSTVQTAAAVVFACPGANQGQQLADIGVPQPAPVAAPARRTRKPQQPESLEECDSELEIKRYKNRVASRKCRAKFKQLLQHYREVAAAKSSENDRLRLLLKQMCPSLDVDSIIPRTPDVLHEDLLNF
# PfM18AAP inh-1: PfM18AAP inhibitors, malaria aminopeptidase, primary screen, biochemical, QFRET, recombinant enzyme; H-Glu-NHMec fluorogenic cleavage; inhibition, % at 7.35 µM; 290,000 tested, 1.2% active;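 active = inhibition above the campaign mean inhibition over all tested compounds plus 3 SD, cut at about 28% in these data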;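 also: 0% = plate median of test compound wells and 100% = 2 mM ZnCl2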
# ALR inh: inhibitors of human ALR sulfhydryl oxidase, primary screen, biochemical, H2O2 detection, HRP-luminol luminescence, single point; FAD-linked sulfhydryl oxidase ALR (Homo sapiens), P55789; purified ALR, DTT oxidation; inhibition, % (no concentration beside the values); 290,000 tested, 3.8% active;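 active = mean replicate inhibition above about 79%, with every replicate also reaching it, limit read from the data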
# NS3 helicase inh: inhibitors of HCV NS3 helicase, primary screen, biochemical, Cy5 molecular beacon fluorescence; Hepatitis C virus NS3 helicase; NS3 helicase DNA unwinding; inhibition, % at 10.9 µM; 290,000 tested, 0.56% active; AID 1800, 2009;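 active = inhibition above the mean of all tested compounds plus 3 SD, set per campaign, cut at about 35% in these data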;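 also: 0% = DMSO wells and 100% = thioflavine S control wells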
#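 System: Hepatitis C virus NS3 helicase domain fragment enzyme | Reagent: Annealed dual-labelled DNA beacon duplex, ATP-started | Compound dosing: 10.9 µM single point, 0.8% DMSO | Incubation: 1 h reaction at 25 °C, ATP-initiated | Technique: Cy5 fluorescence | Evaluation: Percent inhibition from t60/t0 fluorescence ratio | Benchmarks: Low DMSO, high thioflavine S at 110 µM | Replication: Singlicate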
# EBNA-1 inh: EBNA-1 DNA-binding inhibitors, primary screen, biochemical, fluorescence polarization; AID 1950, 2009; 300,000 tested, 0.34% active; inhibition, % at 14.8 µM; in the data active = inhibition above about 28%
# core dimer inh: inhibitors of HCV core protein dimerization, primary screen, biochemical, TR-FRET, high-throughput; TR-FRET GST/Flag-core106 dimerization, 1536-well; inhibition, % at 5 µM; 300,000 tested, 0.33% active;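 active = inhibition above the mean of all tested compounds plus 3 SD, set per screening campaign, cut at about 45% in these data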
#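 System – GST-tagged and Flag-tagged HCV core protein residues 1-106 · Repeats – one well for each compound · Technique – TR-FRET 671 and 617 nm emission · Doses – one concentration, 5 µM, in 0.5% DMSO · Times – 4 h, 22.5 °C incubation · Also added – Eu donor and XL665 acceptor anti-tag antibodies · Measure – percent inhibition of core106 dimerization signal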
# PfM18AAP inh-2: PfM18AAP inhibitors, malaria aminopeptidase, confirmation, biochemical, QFRET, recombinant enzyme, triplicate | inhibition, % at 7.35 µM | shares compounds with PfM18AAP inh-1 | H-Glu-NHMec fluorogenic cleavage | 2,400 tested, 28% active | AID 2170, 2009;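 active = mean inhibition over replicate wells above the hit cutoff set for the earlier primary screen, cut at about 29% in these data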;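 also: 0% = median of test compound wells and 100% = 2 mM ZnCl2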
# CTSL1 counter: cathepsin L1 inhibitors, retest, confirmation, counter-screen for PFM18AAP inhibitor project, biochemical, QFRET, triplicate | shares compounds with PfM18AAP inh-1 | purified cathepsin L1, Z-Leu-Arg-MCA fluorescence | inhibition, % at 5.96 µM | 2,400 tested, under 10 active;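 active = average inhibition across replicates above the hit cutoff set in the earlier primary screen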;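 also: 0% = median of test compound wells and 100% = Z-Phe-Ala-diazomethylketone 1 µM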
# Target sequence (P07711 whole entry, looked up): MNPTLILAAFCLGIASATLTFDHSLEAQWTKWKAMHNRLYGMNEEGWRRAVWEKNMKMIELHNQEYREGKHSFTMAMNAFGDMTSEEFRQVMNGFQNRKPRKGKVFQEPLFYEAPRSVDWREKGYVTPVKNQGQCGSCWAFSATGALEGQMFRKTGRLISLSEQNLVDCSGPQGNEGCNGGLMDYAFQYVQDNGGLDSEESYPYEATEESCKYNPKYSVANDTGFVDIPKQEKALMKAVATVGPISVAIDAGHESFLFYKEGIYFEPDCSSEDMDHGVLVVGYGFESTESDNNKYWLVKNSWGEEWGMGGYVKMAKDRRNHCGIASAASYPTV
# An asterisk follows results filed as active; x = no result shown.
SMILES,ZTA DNA inh,PfM18AAP inh-1,ALR inh,NS3 helicase inh,EBNA-1 inh,core dimer inh,PfM18AAP inh-2,CTSL1 counter
Cc1cccc(NC(=O)C2CCN(S(=O)(=O)c3cccc4cccnc34)CC2)n1,-7,5,27,2,-11,-1,x,x
Cc1nc2ccccn2c1-c1ccnc(=S)[nH]1,-8,37*,100*,-4,-1,4,13,2
C=CCc1c(C)nc(-c2ccccc2)nc1N/N=C(\C)c1ccc(N)cc1,3,52*,-6,7,7,-3,14,-3
O=c1[nH]c(=S)[nH]c2c1CN(Cc1ccc(F)cc1)CC2,3,37*,x,18,-6,-2,9,5
COc1ccc(N/C=C2\C(=O)CCc3c2oc2cc(Cl)c(O)c(Cl)c32)cc1,-8,23,70,14,-21,5,10,-2
COc1ccc(OC)c(Nc2nc(=O)c3cccnc3s2)c1,x,54*,x,12,x,x,26,-6
S=c1[nH]c(-c2ccccc2)cn1/N=C/c1cccs1,6,47*,17,9,7,-2,39*,3
Cc1cc(C)c2c(N)c(C(=O)N3CCc4ccccc4C3)sc2n1,-9,7,5,-1,12,2,x,x
COc1ccc(C(=O)NCC(=O)Nc2ccc(-c3ccccc3)cc2)cc1,11,-8,-1,-1,12,6,x,x
O=C(Nn1cnnc1)c1ccc(Cl)c([N+](=O)[O-])c1,4,44*,x,0,2,1,44*,-4
Cn1ccnc1SCC(=O)Nc1ccc2ccccc2c1,7,7,11,-5,1,3,x,x
OC1COC(OCC2OC(OCc3ccccc3)C(O)C(O)C2O)C(O)C1O (centres undefined),6,35*,20,0,12,-2,-3,-9
Cc1csc(NC(=O)CSc2nncn2C)n1,-4,-1,-9,1,-14,-3,x,x
Cc1ccc(-c2n[nH]c(=S)n2/N=C/c2ccc(C(=O)O)cc2)cc1,10,36*,90*,-4,-2,8,10,-4
Oc1ccc(N2CCN(c3ncnc4sc5c(c34)CCC5)CC2)cc1,4,39*,99*,9,0,6,3,-1
CCOc1ccc(S(=O)(=O)N(CC(=O)NCc2cccnc2)c2ccc(F)cc2)cc1,9,1,3,-11,0,-2,x,x
COc1ccc2nc(SCC(=O)Nc3ccc4[nH]c(=O)[nH]c4c3)[nH]c2c1,0,x,49,x,x,x,x,x
Cc1ccc(SCC(=O)OC(C)C(=O)NCc2ccccc2)cc1 (centres undefined),6,x,x,x,-8,-1,x,x
O=C(CCc1nnc2ccc(NCc3ccco3)nn12)Nc1ccccc1F,0,48*,-3,9,-8,-1,-21,-1
CCNC(=S)NNc1nncc2ccccc12,7,36*,99*,3,10,-2,11,2
Cc1ccccc1-n1c(SCC(=O)Nc2c(C)cccc2C)nc(O)cc1=O,12,9,-9,23,7,-13,x,x
Cc1ccc(C(C(=O)NC(C)(C)C)N(Cc2cccs2)C(=O)c2csnn2)cc1 (centres undefined),8,35*,-8,3,7,2,-53,1
Cc1ccc2c(C)c(C(=O)N3CCN(C4CCS(=O)(=O)C4)CC3)oc2c1C (centres undefined),23,4,-3,-4,-6,-5,x,x
Cc1noc(NS(=O)(=O)c2ccc(NC(=O)c3ccccc3NS(=O)(=O)c3ccc(F)cc3)cc2)c1C,x,x,18,x,x,x,x,x
Cc1ccc2oc(=O)c(/C=C(\O)c3ccco3)nc2c1,-8,50*,10,19,-2,-5,21,4
SMILES,ZTA DNA inh,PfM18AAP inh-1,ALR inh,NS3 helicase inh,EBNA-1 inh,core dimer inh,PfM18AAP inh-2,CTSL1 counter
Cc1noc(C)c1C(=O)NNc1cc(Cl)ccc1Cl,-13,36*,-8,2,-4,-2,9,-3
CSc1ccc(C(=S)N2CCN(Cc3ccccc3)CC2)cc1,-2,41*,-13,-1,3,1,10,3
COc1cccc(C(=O)Nc2ccc(S(=O)(=O)Nc3cc(C)nc(C)n3)cc2)c1,6,-15,-3,2,7,-1,x,x
CCCC(=O)N(c1ccc2oc(=O)sc2c1)S(=O)(=O)c1cccs1,-14,37*,4,14,-5,3,-14,-1
COc1cc(CNc2ccc(N3CCCCC3)cc2)ccc1OCC(=O)NC(C)(C)C,6,43*,99*,-2,-11,-5,-33,-1
CCOC(=O)/C=C1\SCC(=O)N1CC(=O)Nc1cc(S(=O)(=O)N(C)C)ccc1C,x,x,-6,x,x,x,x,x
CCCc1c(C)nc(N2CCN(c3ccccc3F)CC2)[nH]c1=O,10,-2,-5,-4,4,6,x,x
Cc1nc2c(C)cccn2c(=O)c1NC(=O)c1ccc2c(c1)OCO2,5,x,x,x,5,4,x,x
C/C(=N\Nc1ccc(C(=O)O)cc1)c1ccc(Br)cc1,12,32*,98*,-3,-1,-1,-22,5
CCOC(=O)c1sc(N)c(C(=O)Nc2ccccc2)c1C,0,40*,-3,10,-15,-3,5,1
C[C@H]1COC(=O)[C@@H](CC(=O)OC(C)(C)C)C/C=C\C[C@H](CC(=O)NCCO)C(=O)N1,x,x,1,x,x,x,x,x
CCn1cc(C(=O)N[C@@H](CCSC)C(=O)NC(C)(C)CO)c(=O)c2cc3c(cc21)OCO3,12,3,x,6,3,3,x,x
O=C(COc1ccc2ccc(=O)oc2c1)NCCCn1ccnc1,7,2,-1,5,0,2,x,x
O=[N+]([O-])c1ccc(N/N=C/c2ccccc2O)cc1,4,4,-2,-3,-7,-6,x,x
COCCCn1c(=O)c2ccccc2n(CC(=O)N2CCCc3ccccc32)c1=O,9,3,0,1,4,12,x,x

# Compound activity: PubChem BioAssay, several laboratories
